The values that follow come from ChEMBL document CHEMBL3351346, “Design, synthesis, structure-function relationship, bioconversion, and pharmacokinetic evaluation of ertapenem prodrugs” (J Med Chem, 2014).

One may read the AUC as the area under the concentration-time curve, a measure of exposure.

Series [1] can be described thus: Stability in human plasma assessed as compound remaining at 50 uM at 37 degC after 60 mins by LC-MS/MS method. The format is ADME, cell-free. The settings on record: read-out: Stability. In outline:
(§1)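 Prodrugs were incubated in rat or human plasma for 60 min. Disappearance of prodrug and concomitant appearance of ertapenem were followed by LC-MS/MS, and in selected cases monoesters from partial hydrolysis were also monitored. Ertapenem itself was incubated the same way as a control.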

Series [2] concerns Canis familiaris. As to the kind of experiment: AUC (0 to 8 hrs) in fasted Beagle dog at 10 mg/kg dosed through intraduodenal route by LC-MS/MS method. The format is ADME, organism-based, Canis lupus familiaris, Plasma. Further details: time < 8 hr, dose 10 mg/kg, route intraduodenal. The settings on record: in vivo, other, 8 h. In outline:
(§2)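 Prodrugs were given intraduodenally to bypass stomach acid. Plasma was sampled at intervals over 8 h, and parent prodrug, the two monoester metabolites and ertapenem were quantified by LC-MS/MS. The lower limit of quantitation was 5 nM. AUC(0–8) was used, and it differed from AUC(0–∞) by ±20%. Vehicles were 30% Captisol or 0.5% methylcellulose, as solution or suspension depending on compound.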

The nature of series [3]: Stability in pH 6.5 simulated gastrointestinal fluid assessed as compound remaining at 50 uM after 3 hrs by LC-MS/MS method. The format is ADME. The settings on record: read-out: Stability. In outline:
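Compounds at 50 μM were incubated in fasted-state simulated intestinal fluid (FaSSIF, pH 6.5) for over 3 h. Percent remaining was determined by LC-MS/MS.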

Series [4] relates to Canis familiaris. As to the kind of experiment: Oral bioavailability in fasted Beagle dog assessed as ertapenem level at 10 mg/kg dosed through intraduodenal route by LC-MS/MS method. The format is ADME, organism-based, Canis lupus familiaris. As to conditions: in vivo. In outline: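 After intraduodenal dosing, plasma over 8 h was analysed by LC-MS/MS. Bioavailability was calculated as dose-normalized AUC of ertapenem formed from the prodrug divided by dose-normalized AUC of ertapenem dosed iv. Vehicle was 30% Captisol or 0.5% methylcellulose.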

A short description of series [5]: Stability in rat plasma assessed as compound remaining at 50 uM at 37 degC after 60 mins by LC-MS/MS method. The format is ADME, cell-free. The settings on record: read-out: Stability. In outline:
as §1

Series [6] can be described thus: Stability in pH 7.4 phosphate buffer assessed as compound remaining at 50 uM after 3 hrs by LC-MS/MS method. Type of series: physicochemical. The settings on record: read-out: Stability.
Series [7] relates to Canis familiaris. Briefly: AUC (0 to 8 hrs) in fasted Beagle dog assessed as ertapenem level at 10 mg/kg dosed through intraduodenal route by LC-MS/MS method. The format is ADME, organism-based, Canis lupus familiaris, Plasma. Further details: time < 8 hr, dose 10 mg/kg, route intraduodenal. As to conditions: in vivo, other. Put shortly: as §2
The subject of series [8] is Canis familiaris. Briefly: Oral bioavailability in fasted Beagle dog assessed as assessed as ertapenem and monoetser metabolites level at 10 mg/kg dosed through intraduodenal route by LC-MS/MS method. Type of series: ADME, organism-based, Canis lupus familiaris. The settings on record: in vivo. In outline:
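Total absorption followed intraduodenal dosing with LC-MS/MS of plasma over 8 h. It was calculated as the combined dose-normalized AUC of circulating parent prodrug, ertapenem and two monoesters, divided by dose-normalized AUC of ertapenem given iv. Vehicle was 30% Captisol or 0.5% methylcellulose.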

A short description of series [9]: Stability in pH 2.0 simulated gastric fluid assessed as compound degradation to beta-lactam ring open products at 1 uM after 60 mins by LC-MS/MS method. The format is ADME. As to conditions: read-out: Drug degradation. Put shortly: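 Incubation was in simulated gastric fluid (SGF, pH 2.0) for 60 min, with loss to the β-lactam ring-opened product measured by LC-MS/MS.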

Series [10] relates to Canis familiaris. Briefly: AUC (0 to 8 hrs) in fasted Beagle dog assessed as 8-OH, C-3 ester level at 10 mg/kg dosed through intraduodenal route by LC-MS/MS method. Type of series: ADME, organism-based, Canis lupus familiaris, Plasma. The arrangement: time < 8 hr, dose 10 mg/kg, route intraduodenal. The settings on record: in vivo, other. Put shortly:
as §2

Series [11] has as its system Canis familiaris. As to the kind of experiment: AUC (0 to 8 hrs) in fasted Beagle dog assessed as 8-OH, benzoate ester level at 10 mg/kg dosed through intraduodenal route by LC-MS/MS method. Type of series: ADME, organism-based, Canis lupus familiaris, Plasma. The arrangement: time < 8 hr, dose 10 mg/kg, route intraduodenal. As to conditions: in vivo, other. Put shortly: as §2

`C[C@@H](O)[C@H]1C(=O)N2C3=C(S[C@@H]4CN[C@@H](C4)C(=O)Nc4cccc(c4)C(=O)OCc4oc(=O)oc4COC3=O)[C@H](C)[C@H]12`: the remaining at 1 h, 50 µM in [1] and in [5] was 0% each time. Besides, the exposure (AUC) result in [2] (BLD = below limit of detection) was “BLD”; in [7], 0.7 µM·h. Moreover, the remaining at 3 h, 50 µM in [3] and in series [6] was above 95% in each case. The F in series [4] and in series [8] was 1% in each case. Moreover, the degraded at 1 h, 1 µM in [9] is above 25%.
Regarding `CCC(=O)OCOC(=O)C1=C(S[C@@H]2CN[C@H](C(=O)Nc3cccc(C(=O)OCOC(=O)CC)c3)C2)[C@H](C)[C@@H]2[C@@H]([C@@H](C)O)C(=O)N12`, the remaining at 1 h, 50 µM in [1] and in [5] was 0% in each case. Moreover, the exposure (AUC) entry was “BLD” in [2] (BLD = below limit of detection), “BLD” in series [10] (BLD = below limit of detection) and 1.6 µM·h in series [7]. Moreover, the remaining at 3 h, 50 µM in series [3] and in [6] was above 95% throughout. Further, the F in [4] and in series [8] was 2.9% in each case. For the same molecule, the degraded at 1 h, 1 µM in series [9] was above 25%.
On to `C[C@@H](O)[C@H]1C(=O)N2C3=C(S[C@@H]4CN[C@@H](C4)C(=O)Nc4cccc(c4)C(=O)OCCCOC3=O)[C@H](C)[C@H]12`, for which the remaining at 1 h, 50 µM in series [1] was 34%. Moreover, the AUC came to 0.1 µM·h in series [2] and 0.4 µM·h in series [7]. Further, the remaining at 3 h, 50 µM in series [3] and in [6] was above 95% each time. Moreover, the F amounted to 0.5% in [4] and 0.7% in series [8]. Further, the degraded at 1 h, 1 µM in [9] was above 25%.
Turning to `CCOC(=O)C1=C(S[C@H]2C[C@@H](C(=O)Nc3cccc(C(=O)OCC)c3)N(C(=O)OCc3oc(=O)oc3C)C2)[C@H](C)[C@@H]2[C@@H]([C@@H](C)O)C(=O)N12`, the remaining at 1 h, 50 µM in series [1] is 9%; in [5], 0%. In addition, the AUC result was “BLD” in series [2] (BLD = below limit of detection), 3.1 µM·h in [11], 0.7 µM·h in series [10] and 3.4 µM·h in [7]. The remaining at 3 h, 50 µM in series [3] and in series [6] was above 95% each time. In addition, the F in series [4] is 6.4%; in [8], 14.4%. Moreover, the degraded at 1 h, 1 µM in series [9] was above 25%.
With `C[C@@H](O)[C@H]1C(=O)N2C(C(=O)OCOC(=O)OC3CCCCC3)=C(S[C@@H]3CN[C@H](C(=O)Nc4cccc(C(=O)OCOC(=O)OC5CCCCC5)c4)C3)[C@H](C)[C@H]12`, the remaining at 1 h, 50 µM in [1] amounted to 96%; in series [5], 10%. In addition, the remaining at 3 h, 50 µM in [3] and in [6] was above 95% in each case. For the same molecule, the degraded at 1 h, 1 µM in series [9] was above 25%.
Consider `CCOC(=O)C1=C(S[C@@H]2CN[C@H](C(=O)Nc3cccc(C(=O)OCC)c3)C2)[C@H](C)[C@@H]2[C@@H]([C@@H](C)OC(=O)[C@@H](N)C(C)C)C(=O)N12`, for which the remaining at 1 h, 50 µM in series [1] is 38%; in series [5], 0%. Further, the area under the curve (AUC) entry in [2] (BLD = below limit of detection) was “BLD”; in [11] it was 1 µM·h; in series [10] it was 0.9 µM·h; in [7] it was 6.5 µM·h. In addition, the remaining at 3 h, 50 µM in [3] and in series [6] was above 95% in each case. For the same molecule, the F in series [4] was found to be 9.7%; in [8], 14.9%. In addition, in series [9], the degraded at 1 h, 1 µM was above 25%.
With `CCC(CC)C(=O)OCOC(=O)C1=C(S[C@@H]2CN[C@H](C(=O)Nc3cccc(C(=O)OCOC(=O)C(CC)CC)c3)C2)[C@H](C)[C@@H]2[C@@H]([C@@H](C)O)C(=O)N12`, the values for the remaining at 1 h, 50 µM in [1] and in [5] were 83% and 3%, respectively. Further, the remaining at 3 h, 50 µM in series [3] and in series [6] was above 95% each time. In series [9], the degraded at 1 h, 1 µM was above 25%.
Regarding `C[C@@H](O)[C@H]1C(=O)N2C(C(=O)OCOC(=O)OC(C)(C)C)=C(S[C@@H]3CN[C@H](C(=O)Nc4cccc(C(=O)O)c4)C3)[C@H](C)[C@H]12`, the remaining at 1 h, 50 µM turned out to be 40% in [1] and 0% in [5]. The remaining at 3 h, 50 µM in series [3] and in [6] was above 95% throughout. Also, the degraded at 1 h, 1 µM in [9] is above 25%.
In the case of `C[C@@H](O)[C@H]1C(=O)N2C(C(=O)OCOC(=O)C3CCCCC3)=C(S[C@@H]3CN[C@H](C(=O)Nc4cccc(C(=O)OCOC(=O)C5CCCCC5)c4)C3)[C@H](C)[C@H]12`, the remaining at 1 h, 50 µM in series [1] was found to be 60%; in series [5], 10%. The remaining at 3 h, 50 µM in series [3] and in [6] was above 95% throughout. The degraded at 1 h, 1 µM in [9] was above 25%.
Regarding `CC(C)C(=O)OCOC(=O)c1cccc(NC(=O)[C@@H]2C[C@H](SC3=C(C(=O)O)N4C(=O)[C@H]([C@@H](C)O)[C@H]4[C@H]3C)CN2)c1`, the remaining at 1 h, 50 µM in [1] is 26%; in series [5] it was 0%. Further, the remaining at 3 h, 50 µM in series [3] and in series [6] was above 95% throughout. Besides, the degraded at 1 h, 1 µM in series [9] was above 25%.
Regarding `C[C@@H](O)[C@H]1C(=O)N2C(C(=O)O)=C(S[C@@H]3CN[C@H](C(=O)Nc4cccc(C(=O)OCOC(=O)C(C)(C)C)c4)C3)[C@H](C)[C@H]12`, the remaining at 1 h, 50 µM in series [1] is 53%; in series [5] it was 0%. Further, the remaining at 3 h, 50 µM in series [3] and in [6] was above 95% in each case. The degraded at 1 h, 1 µM in [9] is above 25%.
As for `CC(C)OC(=O)OCOC(=O)C1=C(S[C@@H]2CN[C@H](C(=O)Nc3cccc(C(=O)OCOC(=O)OC(C)C)c3)C2)[C@H](C)[C@@H]2[C@@H]([C@@H](C)O)C(=O)N12`, the results for the remaining at 1 h, 50 µM in [1] and in [5] were 28% and 3%, respectively. Besides, the remaining at 3 h, 50 µM in series [3] and in series [6] was above 95% throughout. Besides, the degraded at 1 h, 1 µM in series [9] is above 25%.
Regarding `C[C@@H](O)[C@H]1C(=O)N2C(C(=O)OCOC(=O)OC3CCCCC3)=C(S[C@@H]3CN[C@H](C(=O)Nc4cccc(C(=O)O)c4)C3)[C@H](C)[C@H]12`, the figures for the remaining at 1 h, 50 µM in series [1] and in series [5] were 46% and 0%, respectively. Besides, the remaining at 3 h, 50 µM in series [3] and in series [6] was above 95% throughout. Also, in [9], the degraded at 1 h, 1 µM is above 25%.
Turning to `CC(OC(=O)C1=C(S[C@@H]2CN[C@H](C(=O)Nc3cccc(C(=O)OC(C)OC(=O)C(C)(C)C)c3)C2)[C@H](C)[C@@H]2[C@@H]([C@@H](C)O)C(=O)N12)OC(=O)C(C)(C)C` (some centres undefined), the remaining at 1 h, 50 µM in series [1] amounted to 46%; in series [5], 2%. Also, the remaining at 3 h, 50 µM in series [3] and in [6] was above 95% each time. The degraded at 1 h, 1 µM in series [9] was above 25%.
As to `C[C@@H](O)[C@H]1C(=O)N2C3=C(S[C@@H]4CN[C@@H](C4)C(=O)Nc4cccc(c4)C(=O)OC/C=C\COC3=O)[C@H](C)[C@H]12`, the remaining at 1 h, 50 µM in series [1] is 21%; in series [5], 0%. For the same molecule, the remaining at 3 h, 50 µM in series [3] and in [6] was above 95% in each case. In addition, the degraded at 1 h, 1 µM in [9] is above 25%.
